From the M2OR odorant receptor database

These compounds were tested against T1, OR8D1 (Homo sapiens) (UniProt Q8WZ84). Conditions: stereoisomer not certain.
T1 sequence (whole entry): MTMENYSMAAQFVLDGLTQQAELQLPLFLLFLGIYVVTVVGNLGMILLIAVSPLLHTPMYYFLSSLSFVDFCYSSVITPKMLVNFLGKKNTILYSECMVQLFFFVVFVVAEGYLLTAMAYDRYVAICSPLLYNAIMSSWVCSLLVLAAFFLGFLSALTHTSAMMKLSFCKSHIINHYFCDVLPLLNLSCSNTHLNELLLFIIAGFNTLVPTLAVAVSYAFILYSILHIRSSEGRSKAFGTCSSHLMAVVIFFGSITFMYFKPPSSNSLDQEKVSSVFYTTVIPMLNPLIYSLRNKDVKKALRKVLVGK
Procedure, shortened: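 Values were gathered from published papers (main text and supplementary material), with extra details requested from the original authors when needed, and checked for typos and inconsistencies. Each receptor–molecule pair is called responsive (active) if the original authors judged the measured signal statistically different from baseline, and non-responsive (inactive) otherwise. Assay methods varied by source, often transient mammalian cell-line luciferase assays. Recorded details include cell line, G-protein, co-transfected protein and tags.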

Odorant receptor agonist call, inactive:
CC=Cc1ccc(OC)cc1
CCOC(=O)C(C)CC (configuration not stated)
CC1=CCC(C(C)C)C=C1 (configuration not stated)
CC(C)=CC1CC(C)CCO1 (configuration not stated)
CCCCC(=O)O
C=CC(=O)CC=CCC
CC(=O)c1cnccn1
CCCCCCC(=O)[O-].[H+]
CCC=CCCC=O
CC(=O)OCCc1ccccc1
CCCCCCCCCO
CCCC(O)CC(=O)OCC (configuration not stated)
CC(=O)OCC=Cc1ccccc1
CCC(=O)O
CC(C)(S)CCOC=O
CCC(C)C=O (configuration not stated)
CSCCCO
C=Cc1ccc(O)cc1
CCCCCCC=CC=O
C=Cc1ccc(O)c(OC)c1
Cc1occc1S
CC=CC(=O)C1=C(C)CCCC1(C)C
CCCSSSC
CCOC(=O)CC(C)C
Cc1ccc(O)cc1
CCCCCCCC1CCCC(=O)O1 (configuration not stated)
CCOC(=O)c1ccccc1
CCCSSCCC
C=CC(=C)CCC=C(C)C
CCCC(S)CCO (configuration not stated)
CC(C)CCCCCCCCCCC=O
CCC(C)CCC(=O)[O-] (configuration not stated)
CCCCCC=CC=CC=O
CCCCCC=CC=O
SCc1cccs1
CCC=O
COc1nccnc1C(C)C
